Experimental data reported in ChEMBL document CHEMBL1145184, “Synthesis, X-ray crystal structure study, and cytostatic and antiviral evaluation of the novel cycloalkyl-N-aryl-hydroxamic acids” (J Med Chem, 2005).
In brackets after ≈: the same amount, converted by molar mass.

System: CCRF-CEM
Assay: Inhibitory concentration ofthecompound was determined against CEM cell line
Assay type: functional, cell-based
Settings: Homo sapiens

SMILES	IC50 [µM]
O=C(C1CCCCC1)N(O)c1ccc(Cl)cc1	17

System: HeLa
Assay: Inhibitory concentration of the compound was determined against HeLa cell line
Assay type: functional, cell-based
Settings: Homo sapiens

SMILES	IC50 [µM]
O=C(N(O)c1ccc(Cl)cc1)C12CC3CC(CC(C3)C1)C2	> 100
O=C(CC1CCCCC1)N(O)c1ccccc1	30

System: Cell line
Assay: Cytotoxic concentration required to reduce cell growth by 50%
Assay type: functional
Settings: Homo sapiens
Outline: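 Growth of HEL cells was measured. CC50 is the concentration that reduces cell growth by 50%, given in µg/mL.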

SMILES	CC50 [µg/mL]
O=C(CC1CCCCC1)N(O)c1ccc(Cl)cc1	129 (≈ 482 µM)
O=C(C1CCCCC1)N(O)c1ccc(Cl)cc1	28 (≈ 110 µM)
O=C(CCC1CCCCC1)N(O)c1ccc(Cl)cc1	4.7 (≈ 16.7 µM)
O=C(N(O)c1ccc(Cl)cc1)C12CC3CC(CC(C3)C1)C2	> 50
O=C(C1CC1)N(O)c1ccc(Cl)cc1	37 (≈ 175 µM)
Nc1ccn(C[C@@H](CO)OCP(=O)(O)O)c(=O)n1.O.O [CIDOFOVIR]	24
O=C(CC1CCCCC1)N(O)c1ccccc1	> 200
O=C(CCC1CCCC1)N(O)c1ccc(Cl)cc1	20 (≈ 74.7 µM)

System: L1210
Assay: Inhibitory concentration of the compound was determined against L1210 cell line
Assay type: functional, cell-based
Settings: Mus musculus

SMILES	IC50 [µM]
O=C(CC1CCCCC1)N(O)c1ccc(Cl)cc1	26
O=C(C1CCCCC1)N(O)c1ccc(Cl)cc1	16
O=C(CCC1CCCCC1)N(O)c1ccc(Cl)cc1	21
O=C(N(O)c1ccc(Cl)cc1)C12CC3CC(CC(C3)C1)C2	290
O=C(CC1CCCCC1)N(O)c1ccccc1	27
O=C(CCC1CCCC1)N(O)c1ccc(Cl)cc1	38

System: CCRF-CEM
Assay: Inhibitory concentration was determined against CEM cell line
Assay type: functional, cell-based
Settings: Homo sapiens

SMILES	IC50 [µM]
O=C(CCC1CCCC1)N(O)c1ccc(Cl)cc1	37

System: HeLa
Assay: Inhibitory concentration of the compound was determined againstHeLa cell line
Assay type: functional, cell-based
Settings: Homo sapiens

SMILES	IC50 [µM]
O=C(CC1CCCCC1)N(O)c1ccc(Cl)cc1	30
O=C(C1CCCCC1)N(O)c1ccc(Cl)cc1	30
O=C(CCC1CCCCC1)N(O)c1ccc(Cl)cc1	30
O=C(C1CC1)N(O)c1ccc(Cl)cc1	> 80
O=C(CCC1CCCC1)N(O)c1ccc(Cl)cc1	30

System: not listed separately
Assay: Inhibitory concentration of the compound was determined against W138 cell line
Assay type: functional, cell-based, Homo sapiens
Settings: not given
Outline: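 Cytostatic test on human normal fibroblasts, run in the same panel as the malignant tumour lines L1210, Molt4/C8, CEM, SW620, Hep2, MiaPaCa2, MCF7 and HeLa. The value is reported as an IC50.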

SMILES	IC50 [µM]
O=C(CC1CCCCC1)N(O)c1ccc(Cl)cc1	50
O=C(C1CCCCC1)N(O)c1ccc(Cl)cc1	100
O=C(CCC1CCCCC1)N(O)c1ccc(Cl)cc1	30
O=C(N(O)c1ccc(Cl)cc1)C12CC3CC(CC(C3)C1)C2	> 100
O=C(C1CC1)N(O)c1ccc(Cl)cc1	> 100
O=C(CC1CCCCC1)N(O)c1ccccc1	70
O=C(CCC1CCCC1)N(O)c1ccc(Cl)cc1	10

System: L1210
Assay: Inhibitory concentration against L1210 cell line
Assay type: functional, cell-based
Settings: Mus musculus

SMILES	IC50 [µM]
O=C(C1CC1)N(O)c1ccc(Cl)cc1	22

System: Cytomegalovirus
Assay: Effective concentration against AD-169 strain of CMV virus expressed in HEL cells
Assay type: functional, organism-based
Settings: Human betaherpesvirus 5, HEL
Outline: (§1)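 Human embryonic lung (HEL) cell cultures infected with cytomegalovirus at 100 plaque forming units. EC50 is the concentration that cuts plaque formation by 50%, given in µg/mL.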

SMILES	EC50 [µg/mL]
O=C(CC1CCCCC1)N(O)c1ccc(Cl)cc1	7.3 (≈ 27.3 µM)
O=C(C1CCCCC1)N(O)c1ccc(Cl)cc1	7.3 (≈ 28.8 µM)
Nc1nc2c(ncn2COC(CO)CO)c(=O)[nH]1 [GANCICLOVIR]	0.37 (≈ 1.45 µM)
O=C(CCC1CCCCC1)N(O)c1ccc(Cl)cc1	1.5 (≈ 5.32 µM)
O=C(N(O)c1ccc(Cl)cc1)C12CC3CC(CC(C3)C1)C2	13 (≈ 42.5 µM)
O=C(C1CC1)N(O)c1ccc(Cl)cc1	> 20
Nc1ccn(C[C@@H](CO)OCP(=O)(O)O)c(=O)n1.O.O [CIDOFOVIR]	0.18
O=C(CC1CCCCC1)N(O)c1ccccc1	8 (≈ 34.3 µM)
O=C(CCC1CCCC1)N(O)c1ccc(Cl)cc1	10 (≈ 37.3 µM)

System: CCRF-CEM
Assay: Inhibitory concentration of the compound was determined againstCEM cell line
Assay type: functional, cell-based
Settings: Homo sapiens

SMILES	IC50 [µM]
O=C(CC1CCCCC1)N(O)c1ccc(Cl)cc1	16
O=C(CCC1CCCCC1)N(O)c1ccc(Cl)cc1	36
O=C(N(O)c1ccc(Cl)cc1)C12CC3CC(CC(C3)C1)C2	> 500
O=C(C1CC1)N(O)c1ccc(Cl)cc1	25
O=C(CC1CCCCC1)N(O)c1ccccc1	40

System: MIA PaCa-2
Assay: Inhibitory concentration of the compound was determined against MiaPaCa2 cell line
Assay type: functional, cell-based
Settings: Homo sapiens

SMILES	IC50 [µM]
O=C(CC1CCCCC1)N(O)c1ccc(Cl)cc1	8
O=C(C1CCCCC1)N(O)c1ccc(Cl)cc1	20
O=C(CCC1CCCCC1)N(O)c1ccc(Cl)cc1	10
O=C(N(O)c1ccc(Cl)cc1)C12CC3CC(CC(C3)C1)C2	> 100
O=C(C1CC1)N(O)c1ccc(Cl)cc1	> 100
O=C(CC1CCCCC1)N(O)c1ccccc1	40
O=C(CCC1CCCC1)N(O)c1ccc(Cl)cc1	7

System: Cell line
Assay: Minimum cytotoxic concentration that causes a microscopically detectable alteration of cell morphology
Assay type: functional
Settings: Homo sapiens

SMILES	MCC [µg/mL]
O=C(CC1CCCCC1)N(O)c1ccc(Cl)cc1	50
O=C(C1CCCCC1)N(O)c1ccc(Cl)cc1	≥ 20
Nc1nc2c(ncn2COC(CO)CO)c(=O)[nH]1 [GANCICLOVIR]	≥ 400
O=C(CCC1CCCCC1)N(O)c1ccc(Cl)cc1	≥ 4
O=C(N(O)c1ccc(Cl)cc1)C12CC3CC(CC(C3)C1)C2	100
O=C(C1CC1)N(O)c1ccc(Cl)cc1	100
Nc1ccn(C[C@@H](CO)OCP(=O)(O)O)c(=O)n1.O.O [CIDOFOVIR]	≥ 400
O=C(CC1CCCCC1)N(O)c1ccccc1	100
O=C(CCC1CCCC1)N(O)c1ccc(Cl)cc1	100

System: SW-620
Assay: Inhibitory concentration of the compound was determined against SW6 20 cell line
Assay type: functional, cell-based
Settings: Homo sapiens

SMILES	IC50 [µM]
O=C(CC1CCCCC1)N(O)c1ccc(Cl)cc1	9
O=C(C1CCCCC1)N(O)c1ccc(Cl)cc1	10
O=C(CCC1CCCCC1)N(O)c1ccc(Cl)cc1	20
O=C(N(O)c1ccc(Cl)cc1)C12CC3CC(CC(C3)C1)C2	> 100
O=C(C1CC1)N(O)c1ccc(Cl)cc1	60
O=C(CC1CCCCC1)N(O)c1ccccc1	20
O=C(CCC1CCCC1)N(O)c1ccc(Cl)cc1	10

System: MOLT-4
Assay: Inhibitory concentration of the compound was determined against Molt 4/C8 cell line
Assay type: functional, cell-based
Settings: Homo sapiens

SMILES	IC50 [µM]
O=C(CC1CCCCC1)N(O)c1ccc(Cl)cc1	33
O=C(C1CCCCC1)N(O)c1ccc(Cl)cc1	19
O=C(CCC1CCCCC1)N(O)c1ccc(Cl)cc1	24
O=C(N(O)c1ccc(Cl)cc1)C12CC3CC(CC(C3)C1)C2	≥ 500
O=C(C1CC1)N(O)c1ccc(Cl)cc1	24
O=C(CC1CCCCC1)N(O)c1ccccc1	41
O=C(CCC1CCCC1)N(O)c1ccc(Cl)cc1	28

System: HEp-2
Assay: Inhibitory concentration of the compound was determined against Hep2 cell line
Assay type: functional, cell-based
Settings: Homo sapiens

SMILES	IC50 [µM]
O=C(CC1CCCCC1)N(O)c1ccc(Cl)cc1	9
O=C(C1CCCCC1)N(O)c1ccc(Cl)cc1	40
O=C(CCC1CCCCC1)N(O)c1ccc(Cl)cc1	30
O=C(N(O)c1ccc(Cl)cc1)C12CC3CC(CC(C3)C1)C2	> 100
O=C(C1CC1)N(O)c1ccc(Cl)cc1	> 100
O=C(CC1CCCCC1)N(O)c1ccccc1	> 100
O=C(CCC1CCCC1)N(O)c1ccc(Cl)cc1	20

System: Cytomegalovirus
Assay: Effective concentration against Davis strain of CMV virus expressed in HEL cells
Assay type: functional, organism-based
Settings: Human betaherpesvirus 5, HEL
Outline: as §1

SMILES	EC50 [µg/mL]
O=C(CC1CCCCC1)N(O)c1ccc(Cl)cc1	6.2 (≈ 23.2 µM)
O=C(C1CCCCC1)N(O)c1ccc(Cl)cc1	8.9 (≈ 35.1 µM)
Nc1nc2c(ncn2COC(CO)CO)c(=O)[nH]1 [GANCICLOVIR]	0.37 (≈ 1.45 µM)
O=C(CCC1CCCCC1)N(O)c1ccc(Cl)cc1	0.8 (≈ 2.84 µM)
O=C(N(O)c1ccc(Cl)cc1)C12CC3CC(CC(C3)C1)C2	7 (≈ 22.9 µM)
O=C(C1CC1)N(O)c1ccc(Cl)cc1	> 20
Nc1ccn(C[C@@H](CO)OCP(=O)(O)O)c(=O)n1.O.O [CIDOFOVIR]	0.29
O=C(CC1CCCCC1)N(O)c1ccccc1	8 (≈ 34.3 µM)
O=C(CCC1CCCC1)N(O)c1ccc(Cl)cc1	8 (≈ 29.9 µM)

System: MCF7
Assay: Inhibitory concentration of the compound was determined against MCF-7 cell line
Assay type: functional, cell-based
Settings: Homo sapiens

SMILES	IC50 [µM]
O=C(CC1CCCCC1)N(O)c1ccc(Cl)cc1	10
O=C(C1CCCCC1)N(O)c1ccc(Cl)cc1	80
O=C(CCC1CCCCC1)N(O)c1ccc(Cl)cc1	20
O=C(N(O)c1ccc(Cl)cc1)C12CC3CC(CC(C3)C1)C2	> 100
O=C(C1CC1)N(O)c1ccc(Cl)cc1	> 100
O=C(CC1CCCCC1)N(O)c1ccccc1	> 100
O=C(CCC1CCCC1)N(O)c1ccc(Cl)cc1	10
